In ChEMBL document CHEMBL1149182, “Cyclodextrin-derived diorganyl tellurides as glutathione peroxidase mimics and inhibitors of thioredoxin reductase and cancer cell growth” (J Med Chem, 2004):
pIC50: −log10 of the molar value.

What was measured:
Thioredoxin reductase [1] = target: T1, Thioredoxin reductase (Homo sapiens, UniProt Q16881+Q9NNW7+Q86VQ6); test: Inhibition of thioredoxin reductase in the presence of thioredoxinand insulin; assay type: protein assay
Outline: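 Insulin reduction coupled to Trx/TrxR, final concentrations: 100 mM HEPES pH 7.2, 5 mM EDTA, 1 mM NADPH, 1.0 μM TrxR, 0.8 μM Trx, 2.5 mg/mL bovine insulin plus inhibitor. 30 min at 37 °C, stopped with 6 M guanidine HCl/50 mM Tris pH 8.0/10 mM DTNB, absorbance at 412 nm. IC50 for 50% inhibition of thionitrobenzoate formation.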

Thioredoxin reductase [2] = target: T1, Thioredoxin reductase; test: Inhibition of thioredoxin reductase; assay type: protein assay
Outline: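 TrxR-only activity in HE buffer (100 mM HEPES pH 7.2, 5 mM EDTA) with 1.0 μM TrxR, 10 mM DTNB, 1 mM NADPH and inhibitor (final). Compound and enzyme added first, reaction started with NADPH/DTNB at 37 °C. OD 412 nm read every 10 s for initial linear rates. IC50 is 50% inhibition of thionitrobenzoate formation.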

MCF7 = test: Inhibition of growth of MCF-7 breast cancer cells in culture; assay type: functional, cell-based; details: Homo sapiens
Outline: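 Human MCF-7 cells seeded at 3000/well in DMEM + 10% FBS, 16 h at 37 °C, 5.5% CO2, then compound 0.1–20 μM for 72 h. MTT added for 3 h, formazan dissolved in DMSO, dual OD read at 595/655 nm. Viability given as % of untreated control. IC50 is concentration halving growth versus control. Triplicate determinations.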

Structure (SMILES)	IC50 (Thioredoxin reductase [1]) [µM]	IC50 (Thioredoxin reductase [2]) [µM]	pIC50 (MCF7)
CN(C)c1ccc([Te]CC2O[C@@H]3O[C@@H]4C(CO)O[C@H](O[C@@H]5C(CO)O[C@H](O[C@@H]6C(CO)O[C@@H](O[C@@H]7C(CO)O[C@H](O[C@@H]8C(CO)O[C@H](O[C@@H]9C(CO)O[C@H](O[C@H]2C(O)C3O)C(O)C9O)C(O)C8O)C(O)C7O)C(O)C6O)C(O)C5O)C(O)C4O)cc1 (stereo partly specified)	3.4	0.26	4.98
COc1ccc([Te]CC2O[C@@H]3O[C@@H]4C(CO)O[C@H](O[C@@H]5C(CO)O[C@H](O[C@@H]6C(CO)O[C@@H](O[C@@H]7C(CO)O[C@H](O[C@@H]8C(CO)O[C@H](O[C@@H]9C(CO)O[C@H](O[C@H]2C(O)C3O)C(O)C9O)C(O)C8O)C(O)C7O)C(O)C6O)C(O)C5O)C(O)C4O)cc1 (stereo partly specified)	7.6	1.6	5.34
OCC1O[C@@H]2O[C@@H]3C(C[Se]c4ccccc4)O[C@H](O[C@@H]4C(CO)O[C@H](O[C@@H]5C(CO)O[C@H](O[C@@H]6C(CO)O[C@@H](O[C@@H]7C(CO)O[C@H](O[C@@H]8C(CO)O[C@H](O[C@H]1C(O)C2O)C(O)C8O)C(O)C7O)C(O)C6O)C(O)C5O)C(O)C4O)C(O)C3O (stereo partly specified)	18	17.8	4.99
OCC1O[C@@H]2O[C@@H]3C(CO)O[C@H](O[C@@H]4C(CO)O[C@H](O[C@@H]5C(CO)O[C@@H](O[C@@H]6C(CO)O[C@H](O[C@@H]7C(C[Te]CC8O[C@@H]9O[C@@H]%10C(CO)O[C@@H](O[C@@H]%11C(CO)O[C@H](O[C@@H]%12C(CO)O[C@H](O[C@@H]%13C(CO)O[C@H](O[C@@H]%14C(CO)O[C@H](O[C@@H]%15C(CO)O[C@H](O[C@H]8C(O)C9O)C(O)C%15O)C(O)C%14O)C(O)C%13O)C(O)C%12O)C(O)C%11O)C(O)C%10O)O[C@H](O[C@@H]8C(CO)O[C@H](O[C@H]1C(O)C2O)C(O)C8O)C(O)C7O)C(O)C6O)C(O)C5O)C(O)C4O)C(O)C3O (stereo partly specified)	0.5	2.4	5.85
CCCC[Te]CC1O[C@@H]2O[C@@H]3C(CO)O[C@H](O[C@@H]4C(CO)O[C@H](O[C@@H]5C(CO)O[C@@H](O[C@@H]6C(CO)O[C@H](O[C@@H]7C(CO)O[C@H](O[C@@H]8C(CO)O[C@H](O[C@H]1C(O)C2O)C(O)C8O)C(O)C7O)C(O)C6O)C(O)C5O)C(O)C4O)C(O)C3O (stereo partly specified)	1.2	18	5.22
OCC1O[C@@H]2O[C@@H]3C(C[Te]c4ccc(O)cc4)O[C@H](O[C@@H]4C(CO)O[C@H](O[C@@H]5C(CO)O[C@H](O[C@@H]6C(CO)O[C@@H](O[C@@H]7C(CO)O[C@H](O[C@@H]8C(CO)O[C@H](O[C@H]1C(O)C2O)C(O)C8O)C(O)C7O)C(O)C6O)C(O)C5O)C(O)C4O)C(O)C3O (stereo partly specified)	4	18	5.80
OCC1O[C@@H]2O[C@@H]3C(C[Te]c4ccccc4)O[C@H](O[C@@H]4C(CO)O[C@H](O[C@@H]5C(CO)O[C@H](O[C@@H]6C(CO)O[C@@H](O[C@@H]7C(CO)O[C@H](O[C@@H]8C(CO)O[C@H](O[C@H]1C(O)C2O)C(O)C8O)C(O)C7O)C(O)C6O)C(O)C5O)C(O)C4O)C(O)C3O (stereo partly specified)	7.6	1.6	5.00
